Compound activity from PubChem.
Rows were chosen to be rich in hits. Some 3.3% of all compounds tested hit in one or more screens of this group.
SENP7 block: SENP7 protease inhibition; Q9BQF6; recombinant SENP7, Z-RLRGG-aminoluciferin luminescence, 40 min; inhibition, % at 5 µM; hit rate 1.5% among 330,000; AID 434973;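 active = inhibition above about 50% at the single test dose, limit read from the data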;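 also: plate controls were DMSO with enzyme for no effect and no enzyme buffer wells for full effect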
SENP1 inh: SENP1 (human) catalytic domain inhibition. recombinant SENP1 catalytic domain, CyPet-SUMO1-YPet FRET cleavage. hit rate 0.21% among 360,000. inhibition, % at 10 µM;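 active = inhibition at least 30% at 10 µM, raw YFP signal under a set limit, fluorescence ratio 0.5 to 1.5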;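 also: 0% = enzyme with DMSO and 100% = no enzyme wells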
Target sequence (Q9P0U3 419-644 limits assumed): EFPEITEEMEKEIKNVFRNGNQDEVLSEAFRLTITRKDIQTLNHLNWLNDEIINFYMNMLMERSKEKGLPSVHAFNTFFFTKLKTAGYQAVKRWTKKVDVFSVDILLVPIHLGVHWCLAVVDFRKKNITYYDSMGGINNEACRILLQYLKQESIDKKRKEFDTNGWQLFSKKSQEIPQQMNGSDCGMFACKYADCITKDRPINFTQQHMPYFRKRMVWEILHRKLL
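Test system: hSENP1 catalytic domain, recombinant; Amount: 20 pM final SENP1 enzyme; Medium: Tris pH 8 buffer plus EDTA, NaCl, BME, BSA, NP40, catalase; Schedule: 50 min enzyme reaction, room temperature, light-protected; Technique: FRET fluorescence in CFP and YFP emission channels; Controls: no-enzyme wells low, DMSO-plus-enzyme wells high control.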
SENP8 block-1: blocks the human protease SENP8; Q96LD8; purified SENP8, Z-RLRGG-aminoluciferin cleavage, luminescence; inhibition, % at 10 µM; hit rate 1.2% among 330,000; AID 2540; in the data active = inhibition above about 50%
Target sequence (Q96LD8 whole entry, looked up): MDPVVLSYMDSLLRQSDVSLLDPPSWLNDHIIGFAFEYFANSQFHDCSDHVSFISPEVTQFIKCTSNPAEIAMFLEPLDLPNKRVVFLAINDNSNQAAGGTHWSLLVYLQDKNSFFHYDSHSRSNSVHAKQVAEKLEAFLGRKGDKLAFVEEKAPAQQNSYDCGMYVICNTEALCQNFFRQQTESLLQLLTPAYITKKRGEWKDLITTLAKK
SENP8 block-2: blocks human SENP8 cleavage of Nedd8 substrate. Q96LD8. recombinant SENP8, Nedd8 substrate fluorescence. inhibition, % at 20 µM. hit rate 0.64% among 360,000. AID 602440; in the data active = inhibition mostly above about 40%, no sharp cut-off; inactive = mostly below about 27%
CendR NRP1 mod: modulators of CendR peptide binding to human neuropilin-1 | FAM-RPARPAR peptide binding to NRP-1, fluorescence polarization | AID 602438 | O14786 | hit rate 0.85% among 360,000 | inhibition, % at 25 µM;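 active = inhibition or corrected inhibition above about 18%, plus a signal ratio from 0.5 to 1.5, limit read from the data, passing the limit was not always enough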
SENP6 inh: blocks the human protease SENP6; Q9GZR1; Recombinant SENP6 catalytic domain, aminoluciferin luminescence; inhibition, % at 10 µM; hit rate 1.8% among 330,000; AID 2599;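 active = inhibition above about 50% at the single tested dose, limit read from the data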;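 also: plate controls were DMSO wells with enzyme for no effect and DMSO wells lacking enzyme for full effect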
* marks the source's active call; other numbers are inactive results; x = no result given.

SMILES | SENP7 block | SENP1 inh | SENP8 block-1 | SENP8 block-2 | CendR NRP1 mod | SENP6 inh
COc1ccc(C(O)c2nc(-c3cc(F)cc(F)c3)cs2)cc1 (stereo unspecified) | x | -1 | x | 15 | 40* | x
COCCOCCn1c(/C=C/c2ccccc2)nc2ccccc21 | 38 | 1 | 61* | -381 | -9 | 74*
CCn1c(NCc2ccc(N(C)C)cc2)nc2ccccc21 | 0 | -4 | -6 | 34 | -8 | -6
Nc1nc(SCC(=O)NCc2ccccc2)n[nH]1 | 0 | -1 | -10 | 10 | 8 | -25
Cc1nc(OCC(=O)c2ccc(Cl)cc2)c(C#N)c2c1COC(C)(C)C2 | -7 | 1 | 3 | 27 | 1 | 0
O=C1NC(c2ccc(Br)cc2)Nc2sc3c(c21)CCC3 (stereo unspecified) | 5 | -45 | 0 | -237 | -48 | -6
CCOc1ccccc1OCCCC(=O)N1CCN(S(=O)(=O)c2ccccc2C#N)CC1 | x | 1 | x | 12 | -8 | x
Cc1cc(C(=O)COC(=O)/C=C/c2ccco2)c(C)n1C | -1 | 2 | -12 | 9 | -6 | -6
COc1ccccc1-c1noc2c1C(=O)N(Cc1cn(C3CCCC3)nn1)CC2 | x | 1 | x | 18 | 5 | x
CCCCN1C(=O)NC(NC(=O)c2ccco2)(C(F)(F)F)C1=O (stereo unspecified) | -2 | 0 | -19 | 14 | 5 | -10
O=C(O)CSc1nnc2n(-c3ccccc3)c(=O)c3ccccc3n12 | 1 | 0 | -2 | 7 | -10 | -13
[O-]C1=N/[N+](=C/c2ccccc2)CC1 | 5 | 0 | -4 | 19 | -4 | -9
N=C1/C(=C\c2ccc(-c3cc(Cl)cc(Cl)c3)o2)C(=O)N=C2SC=C(c3ccccc3)N12 | 2 | 18 | 8 | 5 | -29 | 21
CN(C)S(=O)(=O)c1cccc(NC(=S)N/N=C/c2ccc(O)c(O)c2O)c1 | x | -32 | x | 43* | -33 | x
Cc1ccccc1NC(=O)CCC(=O)OCC(=O)c1ccc(-c2ccccc2)cc1 | 11 | 1 | 1 | 31 | 27* | 4
CN1CCc2cccc3c2[C@@H]1Cc1ccc(O)c(O)c1-3 | 15 | -1 | 14 | -150 | 26* | 38
O=C(Nc1ccc(-c2noc(-c3ccccc3F)n2)cc1)c1cccs1 | 6 | 0 | -5 | -139 | 1 | 2
CC(O)(c1cccnc1)c1nc(/C=C/c2ccccc2)cs1 (stereo unspecified) | x | 0 | x | 9 | 26* | x
CCn1c(=S)sc2c(=O)n(CC(=O)NCCCc3ccccc3)c(C)nc21 | 8 | 0 | -5 | 19 | 26* | -18
CC[C@H](C)[C@@H](COC=O)NC(=O)[C@H]1O[C@@H](n2ccc(N)nc2=O)[C@H](O)[C@@H]1O | x | 1 | x | 18 | 31* | x
Nc1nnc(-c2cccnc2)s1 | 2 | 1 | 4 | -24 | -14 | -5
O=C(NCC(=O)N1CCN(c2ccccc2)CC1)c1ccco1 | 1 | 4 | 8 | 7 | 27* | 1
COc1ccccc1N(C)c1cc2c(c3c1ccn3C)C1CCC2O1 (stereo unspecified) | x | -3 | x | -362 | -7 | x
Cc1occc1C(=O)N/N=C/c1ccc2c(c1)OCO2 | 99* | 1 | 96* | 3 | -7 | 100*
CC1(C)c2ccccc2C(=O)c2ccccc21 | x | 3 | x | 25 | 34* | x
SMILES | SENP7 block | SENP1 inh | SENP8 block-1 | SENP8 block-2 | CendR NRP1 mod | SENP6 inh
Clc1ccc(-c2cnc3ccccc3n2)cc1 | 92* | 1 | 85* | -4 | -9 | 90*
COC(=O)c1c(-c2ccc(N(C)C)cc2)oc2c1C(OC)CCC2 (stereo unspecified) | x | -98 | x | -410 | 8 | x
CC(=O)N(C1=C(Cl)C(=O)c2ccccc2C1=O)C1CCCCC1 | 21 | -13 | 45 | -113 | 23 | 51*
CCN(CC)S(=O)(=O)c1ccc(N=NC2=C(O)CCCC2=O)cc1 | 8 | -1 | 4 | 19 | 26* | 26
CCOc1cc(CNc2ccc(Br)cc2)cc(Br)c1OCC(=O)NC(C)(C)C | 8 | 1 | 0 | 4 | 8 | -17
O=C(Nc1ccncc1)Nc1cccc(Cl)c1Cl | -4 | 0 | -2 | 3 | -13 | 15
c1ccc(-n2nnnc2NCCCN2CCOCC2)cc1 | 2 | 1 | 0 | 10 | 30* | -12
O=C1C(Cl)=C(NCCCN2CCOCC2)C(=O)c2ccccc21 | x | 4 | x | 64* | 7 | x
COc1cccc(C2=Cc3ccc(F)cc3C(CC(C)=O)N2c2ccc(C#CC3(O)CCCCC3)cc2)c1 (stereo unspecified) | x | -2 | x | -389 | -12 | x
COc1cc(O)cc(O)c1C(=O)/C=C/c1ccccc1 | -6 | 1 | -10 | 38 | 2 | -9
CN(C)/C=C1\Oc2ccc3ccccc3c2C1=O | -1 | -23 | 1 | -366 | -2 | 13
CCCCCc1ccc(CC(=O)O)cc1 | -2 | 1 | -8 | 11 | 38* | 2
CCCCNC(=O)C(NC(=O)Cc1cc(OC)cc(OC)c1)C(=O)c1ccccc1 (stereo unspecified) | x | 4 | x | 16 | 19 | x
CC(=O)Nc1ccc(NC(=O)CN2C(=O)NC3(CCCCCCC3)C2=O)cc1 | -17 | 1 | -16 | 16 | 7 | -31
CCN1C(=O)/C(=C2\SC(N3CCOCC3)=NC2=O)c2ccccc21 | -14 | 2 | -30 | 17 | 10 | -18
O=[N+]([O-])c1ccc(Nc2ccc3ccccc3c2)nc1 | 9 | 3 | -16 | 12 | 8 | -3
Cc1ccc(-c2cn3nc(C)c(C)nc3n2)cc1 | 8 | -19 | 53* | -292 | -20 | 16
COc1ccc(CCN2C(=O)COc3ccccc3C2C(=O)NCc2ccccc2)cc1OC (stereo unspecified) | x | 4 | x | 9 | -1 | x
CCCCn1c(N)c(N(C)C(=O)c2c(C)nn(-c3ccccc3)c2C)c(=O)[nH]c1=O | -7 | -4 | 4 | -8 | 4 | -9
CCc1nc(OCC(=O)c2ccccc2)c(C#N)c2c1COC(C)(C)C2 | 6 | 0 | 5 | 20 | 19* | 17
Cc1oc(C(=O)O)cc1COc1cccc2ccccc12 | -4 | 0 | -6 | 6 | 13 | 0
CCOc1ccc(NC2=C(Cl)C(=O)N(C3CCCCC3)C2=O)cc1 | 5 | 6 | 2 | 16 | -2 | 6
CN(C)c1ccc(C=C2SC(=S)N(Cc3ccco3)C2=O)cc1 | x | -27 | x | 48* | 128 | x
